Screens as filed in PubChem.
Shown are actives, neighbours in structure and some others; about 2.5% of the full set was active somewhere.
NTR1 agonist – agonists of human NTR1, primary screen, imaging, U2OS cells, beta-arrestin-GFP, high content. Neurotensin receptor type 1 (Homo sapiens), P30989. NTR1-U2OS beta-arrestin-GFP spot imaging, agonist mode. activation, % at 20 µM. 0.17% of 330,000 active;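 active means activation at or above 40% of the spot to cytoplasm intensity ratio, with at least 20 cells analyzed; inconclusive means wells under 20 cells, flagged as cytotoxic or low count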;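 further: 0% = DMSO without peptide and 100% = 100 nM NTR1 peptide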
Bfl-1 A1 inh – caspase 3/7 activation in MEF A1-2A-BIM cells, primary screen, A1 inhibitor project, cell-based, luminescence, HTS. Caspase-Glo 3/7 luminescence, 3 h; percent of clofoctol response, vehicle zero. caspase activation, % (concentration not given with the values). 0.066% of 330,000 active;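 active means over half of replicate activation scores above 10%, or exactly half above 10 with the replicate mean above 10; inconclusive means replicate mean below 10 yet half the replicates above 10; inactive means over half of replicates below 10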
sPLA2-III inh – human group III sPLA2 inhibitors, primary screen, biochemical, QFRET, BODIPY PC-A2 liposome substrate | 0.56% of 370,000 active | AID 743126, 2013 | inhibition, % at 12.2 µM | Group 3 secretory phospholipase A2 (Homo sapiens), Q9NZ20 | QFRET BODIPY PC-A2 liposome hydrolysis, fluorescence;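 active means inhibition above mean plus 3 SD of compounds lying within the high and low control bounds, cut at about 19% in these data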;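 further: 0% = median of test compound wells and 100% = no enzyme DMSO wells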
Target sequence (Q9NZ20 whole entry, looked up): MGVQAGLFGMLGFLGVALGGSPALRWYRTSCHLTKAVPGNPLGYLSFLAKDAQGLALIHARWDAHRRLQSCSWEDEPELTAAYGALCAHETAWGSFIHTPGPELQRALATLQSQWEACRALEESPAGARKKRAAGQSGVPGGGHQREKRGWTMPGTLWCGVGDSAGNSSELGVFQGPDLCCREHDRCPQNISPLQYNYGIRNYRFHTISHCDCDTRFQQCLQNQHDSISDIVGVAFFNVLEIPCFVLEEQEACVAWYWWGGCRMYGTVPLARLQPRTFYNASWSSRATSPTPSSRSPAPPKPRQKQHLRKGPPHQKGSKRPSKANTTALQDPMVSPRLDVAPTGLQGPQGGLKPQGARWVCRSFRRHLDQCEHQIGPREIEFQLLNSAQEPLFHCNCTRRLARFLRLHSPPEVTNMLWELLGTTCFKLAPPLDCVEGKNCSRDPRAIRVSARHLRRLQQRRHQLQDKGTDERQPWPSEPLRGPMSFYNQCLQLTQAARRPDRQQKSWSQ
MC4R ag barr – MC4R agonists recruiting beta-arrestin, primary screen, cell-based, luminescence, agonist arm of biased-ligand search | Melanocortin receptor 4 (Homo sapiens), P32245 | U2OS MC4R beta-arrestin complementation; percent of melanotan II response, DMSO zero | activation, % at 8.9 µM | 0.98% of 360,000 active | AID 540308, 2011;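 active means activation above a per-plate cutoff, the mean activation of sample wells on that plate plus 3 SD, cut at about 8% in these data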
Granule exo inh – LAMP-1 surface exposure blockers, TALL-104 cells – cell-based, flow cytometry, MLPCN library, primary screen; 0.66% of 360,000 active; TALL-104 LAMP-1 surface exposure; cells stimulated with thapsigargin and PMA; inhibition, % at 10 µM;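 active means inhibition above about 55%, limit read from the data; inconclusive means no clear call, values can overlap the other calls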
MC4R antagonist – MC4R antagonists of cAMP signaling, primary screen, cell-based, TR-FRET, antagonist arm of biased-ligand search; 0.48% of 360,000 active; inhibition, % at 6.5 µM; MC4R-expressing cells, MTII-stimulated cAMP, LANCE TR-FRET; AID 540295, 2011;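 active means inhibition above its plate's cutoff, the mean of tested wells on that plate plus 3 SD, cut at about 29% in these data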;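 further: 0% = Melanotan II alone and 100% = Melanotan II plus saturating MCL0020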
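material = U2OS cells stably expressing human melanocortin 4 receptor (MC4R) | also added = Melanotan II challenge | dosing = single nominal compound dose of 6.5 µM | detection = TR-FRET with Eu-cAMP and labeled anti-cAMP, 671 nm | replication = singlicate | timing = compound 30 min, challenge 1 h, detection 1 h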
NTR1 ag conf – NTR1 agonists, single-dose retest, confirmation, imaging, U2OS cells, beta-arrestin-GFP, single concentration | shares compounds with NTR1 agonist | AID 504550, 2011 | NTR1-U2OS beta-arrestin-GFP translocation imaging | 38% of 480 active | activation, % at 20 µM;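 active means mean activation at 20 µM of at least 40%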;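 further: 0% = DMSO without peptide and 100% = 100 nM NTR1 peptide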
Active calls of the source: *; ? = inconclusive; nt = no result given.

SMILES | NTR1 agonist | Bfl-1 A1 inh | sPLA2-III inh | MC4R ag barr | Granule exo inh | MC4R antagonist | NTR1 ag conf
Cc1c(Cl)cccc1NC(=O)CSc1ncnc2c1cnn2CCO | -0.6 | -0.1 | -8.6 | -1.1 | 0.0 | 3.3 | nt
FC(F)(F)c1nc(-c2cccs2)ncc1-c1nnnn1-c1ccc(Cl)cc1 | 56.8* | -1.4 | 6.6 | 1.0 | -3.1 | 1.5 | 20.2
CCOC(=O)CC[C@@]1(C(=O)OCC)C[C@@H](CC(=O)NCCCOC)C(=O)N2CCCC=C21 | nt | nt | -1.7 | nt | nt | nt | nt
COc1cc(/C=N/Nc2nc(-c3ccc(S(=O)(=O)N(C)C)cc3)cs2)ccc1O | 70.5* | -0.8 | -3.3 | 3.8 | 15.9 | 10.6 | 79.2*
CNCCCOc1ccc(Cl)cc1C(C)(C)C | 3.3 | -0.4 | 15.4 | -0.6 | -3.0 | -0.8 | nt
O=C(NCc1ccccc1)C1CCC(CNS(=O)(=O)c2cccs2)CC1 (stereo not given) | 42.0* | 0.0 | -5.8 | -1.0 | -1.8 | 5.9 | -3.5
COC(=O)C[C@H]1CC[C@H]2[C@@H](COc3ccc(NC(=O)Nc4ccccc4)cc3C(=O)N2C)O1 | nt | nt | -4.3 | nt | nt | nt | nt
O=C(O)C1=CC[C@@H](c2ccc(Cl)cc2)N(S(=O)(=O)c2ccc(Cl)cc2)[C@H]1c1cccc(Cl)c1 | 56.4* | -0.1 | -2.2 | 1.9 | 42.4 | 10.0 | 9.2
CN(C(=O)COc1ccccc1C(=O)NCCOc1ccccc1)c1ccccc1 | 106.8* | 0.0 | 5.0 | 3.5 | 67.0* | 27.2 | 62.7*
O=C(Nc1cccc(Br)c1)OC1CC2CC1[C@H]1CCCCN1C2 (stereo not given in full) | nt | nt | -4.2 | nt | nt | nt | nt
NS(=O)(=O)c1ccc(N2N=C(c3ccc(Br)cc3)CC2c2ccc(F)cc2)cc1 (stereo not given) | 42.0* | 0.0 | -5.4 | 2.5 | -0.4 | 9.9 | 42.3*
O=C(OCc1ccc(COC(=O)c2ccc(O)cc2)cc1)c1ccc(O)cc1 | 45.6* | -2.4 | nt | 3.9 | 0.0 | 10.3 | -1.3
CC(C)(C)OC(=O)NCCCCCNC(=O)c1[nH]cnc1C(=O)N[C@@H](Cc1ccccc1)C(=O)OCc1ccccc1 | 53.1* | 0.1 | -11.7 | 5.2 | -9.8 | -6.0 | 22.9
Oc1ccc(/C=N/Nc2nc(N3CCCCCC3)nc(N3CCCCCC3)n2)c(O)c1 | 43.6* | ? | -20.4 | 2.2 | 1.3 | 15.6 | 39.2
C[C@@H]1ON(C)[C@H]2C[C@H]3c4cc(-c5ccccc5)ccc4CCN3C[C@@H]12 | nt | nt | -1.0 | nt | nt | nt | nt
CCOC(=O)c1ccc(NC(=O)C2CCCN(S(=O)(=O)c3ccc(F)cc3)C2)cc1 (stereo not given) | 53.4* | nt | -34.7 | -0.8 | 3.3 | -4.0 | 22.2
Cc1cc(Oc2cccnc2)ccc1NC(=O)Cc1cn(C)c2ccccc12 | nt | nt | -30.9 | nt | nt | nt | nt
COc1ccc(S(=O)(=O)Nc2ccccc2C(=O)Nc2nc(-c3ccc(F)cc3)cs2)cc1OC | 44.7* | 0.0 | -92.1 | -3.0 | 24.9 | 10.2 | 6.9
O=C(NCC(c1ccccc1)c1ccccc1)[C@H](Cc1ccccc1)NC1(C(=O)NC2CCCCC2)CCCCCC1 | nt | nt | 11.8 | nt | nt | nt | nt
O=C(NCC1CCCO1)C(c1ccc(F)cc1)N(Cc1ccc2c(c1)OCO2)C(=O)c1ccc(CN2CCOCC2)o1 (stereo not given) | 0.2 | -0.3 | -1.7 | -1.9 | 2.1 | -2.6 | nt
CCOC(=O)[C@@]12CN(C(=O)OC(C)(C)C)CC=C1N(Cc1ccc(OC)cc1)C(=O)[C@H]2CC(=O)NCC1CCCCC1 | nt | nt | -5.3 | nt | nt | nt | nt
O=C1Nc2ccc(Br)cc2/C1=C/C1CC=CCC1 (stereo not given) | 42.1* | 0.7 | -10.0 | 2.8 | -1.2 | 6.5 | 8.7
Cc1cc(Oc2ccc3ccccc3c2)nc(SCC(=O)c2ccccc2)n1 | 0.0 | -0.6 | -46.8 | 3.4 | 6.5 | 22.2 | nt
COc1cc(-c2cc(C(=O)Nc3ccncc3)c3ccccc3n2)cc(OC)c1OC | -0.6 | -1.9 | -8.5 | -1.4 | 1.2 | 6.0 | nt
CC(C)Cn1c(O)c(/C=C2\C=NN=C2c2ccccc2)sc1=S | 59.1* | 17.5* | -11.8 | 1.9 | 0.2 | 9.3 | 60.8*
SMILES | NTR1 agonist | Bfl-1 A1 inh | sPLA2-III inh | MC4R ag barr | Granule exo inh | MC4R antagonist | NTR1 ag conf
CN(Cc1ccccc1)C(=O)c1[nH]cnc1C(=O)N[C@@H](Cc1ccccc1)C(=O)OCc1ccccc1 | 41.8* | -0.1 | nt | 3.9 | 23.5 | 0.7 | 2.2
CC(C)C[C@@H](CN1CCCC1CN1C(=S)NC[C@@H]1Cc1ccc(O)cc1)N1C[C@H](Cc2ccccc2)N(CC2CCCCCC2)C1=S (stereo not given in full) | nt | nt | -19.9 | -0.1 | 13.9 | 12.3 | nt
CC(C)(C)c1ccc(OCCOc2ccc(C(C)(C)C)cc2NC=O)c(NC=O)c1 | 42.9* | -1.2 | -13.1 | 2.0 | 43.4 | 22.6 | 22.6
CN1CCCCC(NC(=O)c2ccccc2)C1=O (stereo not given) | nt | nt | 1.5 | nt | nt | nt | nt
Cc1cc(N/N=C/c2ccccc2O)nc(-c2ccccc2O)n1 | 62.9* | -0.7 | 4.5 | -1.1 | -2.7 | -0.1 | 1.9
COc1ccc(CSc2nnc(SCC(=O)Nc3ccc4c(c3)OCO4)s2)cc1 | nt | nt | -22.4 | nt | nt | nt | nt
O=C(Cc1ccc(Cl)cc1)NC(=S)Nc1ccccc1N1CCOCC1 | 44.6* | -1.1 | -17.5 | -2.1 | -2.7 | 1.8 | 15.6
OC(c1ccc(F)c(F)c1)c1ncc(-c2cccc(C(F)(F)F)c2)[nH]1 (stereo not given) | nt | nt | -10.6 | 5.3 | 16.8 | -16.4 | nt
Oc1c(C=C2N=c3ccccc3=N2)sc(=S)n1-c1ccc(F)cc1 | 3.4 | 0.6 | 7.5 | 0.0 | 1.8 | 0.8 | nt
Clc1ccc([C@H]2OC[C@@]3(CNCc4ccccn4)CS[C@H](c4ccc(Cl)cc4)N23)cc1 | nt | nt | 1.1 | nt | nt | nt | nt
Oc1ccc(-c2cc(-c3ccc(O)cc3)nc(-c3ccccc3)n2)cc1 | 52.5* | -0.3 | -90.3 | 1.2 | 35.6 | -0.6 | 57.3*
CCN(C(=O)c1ccc2c(Cl)c3c(nc2c1)CCC3)c1ccc(C)c(C)c1 | 44.6* | nt | -19.7 | 2.6 | 7.8 | 1.3 | 4.2
O=C(Nc1ccc(Cl)c(Cl)c1)Nc1nc(-c2ccccc2)cs1 | 47.1* | -1.1 | -5.9 | 2.8 | -1.0 | -16.0 | 20.8
O=c1[nH]c(=O)n(Cc2ccco2)c2c1C(C(F)(F)F)(C(F)(F)F)N=C(CCC1CCCCC1)N2 | 45.6* | 0.5 | -1.9 | 6.9 | 2.7 | 12.2 | 21.5
C=CCc1ccccc1OCC(O)CN1CCOCC1 (stereo not given) | 2.2 | 1.1 | 13.2 | -0.4 | -6.4 | 9.5 | nt
